MBD2 DNA inh: inhibitors of MBD2 binding to methylated DNA, primary screen, biochemical, TR-FRET, DNA-binding domain, human | MBD2 binding to methylated oligonucleotide | inhibition, % at 4.4 µM | 370,000 compounds, 0.31% hits; in the data active = inhibition above about 13%
UHRF1 MBD2 ctr: UHRF1 methylated DNA binding inhibitors, primary screen, counter-screen for MBD2 inhibitor project, biochemical, TR-FRET, human UHRF1, single concentration. E3 ubiquitin-protein ligase UHRF1 (Homo sapiens), Q96T88. 370,000 compounds, 0.75% hits. AID 687016, 2013. inhibition, % at 4.4 µM. UHRF1 binding to methylated oligo; in the data active = inhibition above about 21%;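 also: UHRF1 SRA domain binding a hemimethylated CpG hairpin DNA probe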
Target sequence (Q96T88 whole entry, looked up, the tested form may be a part): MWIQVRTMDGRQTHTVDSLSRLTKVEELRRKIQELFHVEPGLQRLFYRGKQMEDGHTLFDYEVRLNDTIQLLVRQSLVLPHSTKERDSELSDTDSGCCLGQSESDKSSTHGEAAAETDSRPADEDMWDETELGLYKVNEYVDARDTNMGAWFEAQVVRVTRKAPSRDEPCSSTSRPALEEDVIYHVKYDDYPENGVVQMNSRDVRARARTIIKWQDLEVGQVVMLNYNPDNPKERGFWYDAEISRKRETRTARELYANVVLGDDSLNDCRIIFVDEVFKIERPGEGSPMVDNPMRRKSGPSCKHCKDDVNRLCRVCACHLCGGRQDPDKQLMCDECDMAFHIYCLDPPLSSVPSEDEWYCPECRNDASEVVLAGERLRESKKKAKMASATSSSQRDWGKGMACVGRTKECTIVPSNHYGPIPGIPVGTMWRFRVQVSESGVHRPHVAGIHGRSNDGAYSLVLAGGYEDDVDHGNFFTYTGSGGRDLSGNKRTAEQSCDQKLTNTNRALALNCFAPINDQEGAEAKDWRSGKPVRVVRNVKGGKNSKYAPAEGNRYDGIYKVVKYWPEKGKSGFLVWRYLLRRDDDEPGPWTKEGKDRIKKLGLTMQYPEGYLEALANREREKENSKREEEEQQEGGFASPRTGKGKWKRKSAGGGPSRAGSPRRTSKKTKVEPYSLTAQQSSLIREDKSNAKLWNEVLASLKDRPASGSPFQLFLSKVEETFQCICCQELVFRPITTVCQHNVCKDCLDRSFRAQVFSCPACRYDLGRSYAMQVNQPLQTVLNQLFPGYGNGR
ASAP1 inh: inhibitors of human ASAP1 ArfGAP activity, primary screen, biochemical, fluorescence polarization | inhibition, % at 16.5 µM | Arf-GAP with SH3 domain, ANK repeat and PH domain-containing protein 1 (Homo sapiens), … | AID 624377, 2012 | 360,000 compounds, 0.19% hits | ASAP1-stimulated ARF1 GTP hydrolysis, GDP FP detection; in the data active = inhibition above about 25%
ARFGAP1 inh: inhibitors of rat ARFGAP1 GAP activity, primary screen, biochemical, fluorescence polarization, GDP tracer; inhibition, % at 16.5 µM; Arfgap1-stimulated ARF1 GTP hydrolysis, GDP FP detection; 360,000 compounds, 0.26% hits; AID 651572, 2012;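 active = inhibition above a per-plate limit, mean inhibition of low control wells plus 3 SD, cut at about 25% in these data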
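Material: rat Arfgap1 catalytic domain, aa 1-136; also added: human ARF1(Δ1-17)-GTP substrate; compound dosing: one concentration, 16.5 µM, DMSO 1.26%; incubation: GTP hydrolysis reaction 2 h at 25 °C; measured by: Tracer-displacement fluorescence polarization with EDTA stop, 620/688 nm; evaluation: % inhibition from polarization; repeats: one replicate per compound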
LEDGF integ inh: blockers of LEDGF/p75-dependent integrase strand transfer – biochemical, TR-FRET, high throughput, primary screen; inhibition, % at 3.7 µM; TR-FRET IN-LEDGF/p75 DNA integration, Eu/Cy5; HIV-1 integrase (with human LEDGF/p75); 370,000 compounds, 0.64% hits;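 active = inhibition above the screen-wide mean plus 3 SD, cut at about 13% in these data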;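 also: signal is the Cy5 over europium emission ratio at 671 and 618 nm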
TCR-CD3 inh: inhibitors of human TCR-CD3 interaction, primary screen, biochemical, fluorescence, TAMRA-labeled TCR probe. inhibition, % at 9.4 µM. T-cell receptor (TCR). AID 651800, 2012. 360,000 compounds, 0.37% hits; in the data active = inhibition above about 19%;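 also: recombinant mutant TCR 2C K166C tagged with TAMRA read by polarization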
IN multimer up: HIV-1 IN multimer formation enhancers, counter-screen for LEDGF/p75 integration inhibitor project, biochemical, TR-FRET. shares compounds with LEDGF integ inh. 2,000 compounds, 17% hits. activation, % at 7.7 µM. TR-FRET HIV-1 integrase multimerization; in the data active = activation above about 8.9%
TR-FRET interf: TR-FRET optical interference artefacts, confirmation, artefact control for LEDGF/p75-dependent integration inhibitor project, biochemical, HIV-1 IN multimerization | shares compounds with LEDGF integ inh | TR-FRET optical interference counterscreen | inhibition, % at 7.7 µM | 2,000 tested, under 10 active | AID 1053135, 2014;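 active = inhibition above the mean over all tested compounds plus 3 SD, which no compound reached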
LEDGF integ conf: inhibitors of HIV-1 IN-LEDGF/p75 DNA integration, confirmation, biochemical, TR-FRET; shares compounds with LEDGF integ inh; TR-FRET LEDGF/p75-dependent HIV-1 integration; inhibition, % at 3.7 µM; 2,000 compounds, 36% hits; AID 1053136, 2014; in the data active = inhibition above about 14%
Hits are given with their value; – = inactive; · = not tested or not shown. Most compounds without a hit are left out; they make up all but 2% or so of the library.

SMILES	MBD2 DNA inh	UHRF1 MBD2 ctr	ASAP1 inh	ARFGAP1 inh	LEDGF integ inh	TCR-CD3 inh	IN multimer up	TR-FRET interf	LEDGF integ conf
O=C(NCCc1ccccc1)c1ccc(-c2ccc(F)c(F)c2)c2ccoc12	–	–	–	–	–	–	·	·	·
CCCCn1c(NC(=O)c2ccccc2)nc2ccccc21	–	–	–	–	26.4	–	–	–	24.9
COc1cccc(=O)c2c(C)n(CC(=O)c3ccccc3)c(C)c12	–	–	–	–	51.1	–	–	–	–
COc1ccc(C(=O)N2N=C3CC(C)(C)OCC3C2c2ccccc2)cc1 (stereo not given)	–	–	–	–	66.5	–	–	–	–
O=S(=O)(c1ccc2c(c1)N(Cc1ccc(Cl)cc1)C1CCCN21)N1CCOCC1 (stereo not given)	–	–	–	–	23	–	–	–	–
COc1cccc(NC(=O)c2cc(OC)c(OC)c(OC)c2Br)c1	–	–	–	–	14	–	–	–	–
NC1=C(Cl)C(=O)c2ccccc2C1=O	–	–	–	–	–	–	·	·	·
O=C(CCSc1ccccc1)NC1CCCCCC1	–	–	–	–	–	–	·	·	·
COc1ccccc1N(CC(=O)NC1CCCCC1C)S(=O)(=O)c1cccs1 (stereo not given)	–	–	–	–	34	–	–	–	–
C=C1CCC2C(C)(C(=O)O)CCCC2(C)C1CCC(CO)CCO (stereo not given)	–	–	–	–	–	–	·	·	·
O=[N+]([O-])c1ccc2nc(-c3ccncc3)[nH]c2c1	–	–	–	–	46	–	–	–	–
CCOc1cc(/C=N/n2c(COc3ccccc3)n[nH]c2=S)ccc1O	–	–	–	–	–	–	·	·	·
N#Cc1c(N)[nH]c(C(=O)c2ccccc2)c1-c1ccccc1Br	–	–	–	–	32	–	–	–	–
NC1=C(Cl)C(=O)c2ccc(S(N)(=O)=O)cc2C1=O	–	–	57	–	29	–	12	–	76
N#CCC(=O)Nc1ccc(C(=O)OC(C(=O)Nc2ccc([N+](=O)[O-])cc2Br)c2ccccc2)cc1 (stereo not given)	–	–	–	–	–	–	·	·	·
Cc1cc2cc(CNC(=O)c3ccc(Br)o3)ccc2[nH]1	–	–	–	–	–	–	·	·	·
CC(=O)OC(C=C(C)C)C/C(C)=C/COc1c2ccoc2cc2oc(=O)ccc12 (stereo not given)	–	–	–	–	–	–	·	·	·
O=S(=O)(Nc1cc(Sc2cccc3cccnc23)c(O)c2ccccc12)c1ccccc1	–	–	–	–	17	–	–	–	–
Cc1nnc(N/N=C\c2ccc(-c3ccccc3[N+](=O)[O-])o2)n1N	–	–	–	–	43	–	–	–	–
CCn1c(CSc2ncn[nH]2)nc2cc(C(=O)O)ccc21	–	–	–	–	–	–	·	·	·
CCCCn1c(NC(=O)C2CCCCC2)nc2ccccc21	–	–	–	–	27.7	–	–	–	16.8
CC(=O)N/N=C(\C)C1COc2ccccc2O1 (stereo not given)	–	–	–	–	–	–	·	·	·
CCCc1cc(=O)[nH]c(SCC(=O)NC(=O)OCC)n1	–	–	–	–	25	–	–	–	–
CCOC(=O)CC[C@H]1CC[C@]2(CCCN(Cc3ccccc3)C2)O1	–	–	·	·	–	·	·	·	·
O=C1C(Cl)=C(NCCCO)C(=O)c2ccccc21	–	–	–	–	–	–	·	·	·
SMILES	MBD2 DNA inh	UHRF1 MBD2 ctr	ASAP1 inh	ARFGAP1 inh	LEDGF integ inh	TCR-CD3 inh	IN multimer up	TR-FRET interf	LEDGF integ conf
CCn1c(=O)c(C(=O)NNS(=O)(=O)c2ccc(NC(=O)OC)cc2)c(O)c2ccccc21	–	–	–	–	–	–	·	·	·
Cc1ccc(Nc2ncccc2C(=O)NCc2cccs2)c(C)c1	–	–	–	–	–	–	·	·	·
CCc1nnc(N/N=C/c2c(F)cccc2Cl)n1N	–	–	–	–	57	–	–	–	–
CCN(CC)c1ccc(C=Nc2ccc(N(C)C)cc2)c(O)c1	–	–	–	–	33.9	–	12.7	–	–
C[C@@H]1CN([C@@H](C)CO)C(=O)c2cc(-c3ccccc3F)cnc2O[C@H]1CN(C)Cc1cccc(F)c1	–	–	–	–	–	–	·	·	·
COc1ccc(-n2nc3cc(C)c(N)cc3n2)cc1Cl	–	–	–	–	15	–	–	–	–
CCN(CC)c1ccc(N=C2C=CC(=O)C=C2NC(C)=O)cc1	–	–	–	–	73	–	36	–	35
CC(C)C[C@@H]1COc2cc(N3CCSCC3)ccc2S(=O)(=O)N1	–	–	–	–	–	–	·	·	·
CCn1c(=O)[nH]c2cc(Cl)c(Cl)cc21	–	–	–	–	16	–	–	–	–
Cn1c(=O)c2ccccc2n(Cc2cccc(F)c2)c1=O	–	–	–	–	21	–	–	–	–
COc1ccc(S(=O)(=O)N2CCOCC2)cc1C(=O)N(C)Cc1ccco1	–	–	–	–	–	–	·	·	·
CCCN(CC1CC1)C(=S)NC(=O)c1ccccc1C	–	–	–	–	–	–	·	·	·
